# Results reported in ChEMBL document CHEMBL5303300, “EUbOPEN Chemogenomics Library - Multiplex” (2023).
# Values joined by “and” are separate entries in the source; they are usually repeats but may differ in a detail not shown here. Equal entries are not always repeated.
# Assays:
# Assay type in all cases: toxicity, cell-based
# [1] = system: Fibroblast; test: Multiplex assay against human fibroblast; conditions: number of replicates 2
# In short: (§1)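 Phenotypes for tubulin, mitochondrial mass and membrane permeability are expressed as per cents of healthy-nucleus cells. Cells were stained live at seeding with Hoechst33342, BioTracker Green Microtubule Cytoskeleton Dye, MitoTracker Red and Annexin V Alexa Fluor 680, then imaged after compound addition on a CQ1 microscope at 37°C and 5% CO2. Machine-learning gating in CellPathfinder separated Hoechst high-intensity objects from normal cells, divided normal cells by nuclear state (healthy, pyknosed, fragmented) and divided pyknosed cells into mitotic or apoptotic.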
# [2] = system: U2OS; test: Multiplex assay against U2OS; conditions: human, number of replicates 2; in short: as §1
# [3] = system: HEK-293T; test: Multiplex assay against HEK293T; conditions: human, number of replicates 2; in short: as §1
# [4] = 12 h, 1 µM, compound concentration 1 uM
# [5] = 12 h, 10 µM, compound concentration 10 uM
# [6] = 24 h, 1 µM, compound concentration 1 uM
# [7] = 24 h, 10 µM, compound concentration 10 uM
# [8] = 48 h, 1 µM, compound concentration 1 uM
# [9] = 48 h, 10 µM, compound concentration 10 uM
structure (smiles),measurement,setting,value
CC(C)(C)c1cnc(CSc2cnc(NC(=O)C3CCN(CC(=O)NCCOCCOCCOCCNc4cccc5c4C(=O)N(C4CCC(=O)NC4=O)C5=O)CC3)s2)o1 (configuration not stated),Population Apoptotic (%),[1]; [4],44% and 47%
same,Population Fragmented Nuclei (%),[1]; [4],8% and 7%
same,Population Healthy Nuclei (%),[1]; [4],70% and 73%
same,Population Hoechst High Intensity Objects (%),[1]; [4],0%
same,Population Membrane Permeable-Phenotype (%),[1]; [4],2% and 3%
same,Population Mitochondria Different-Phenotype (%),[1]; [4],1% and 0%
same,Population Mitotic Cells (%),[1]; [4],55% and 52%
same,Population Normal (%),[1]; [4],100%
same,Population Pyknosed Nuclei (%),[1]; [4],21% and 19%
same,Total Cell Count,[1]; [4],180 and 189
same,Population Apoptotic (%),[1]; [5],61% and 53%
same,Population Fragmented Nuclei (%),[1]; [5],15% and 23%
same,Population Healthy Nuclei (%),[1]; [5],47% and 50%
same,Population Hoechst High Intensity Objects (%),[1]; [5],0%
same,Population Membrane Permeable-Phenotype (%),[1]; [5],15% and 27%
same,Population Mitochondria Different-Phenotype (%),[1]; [5],9% and 16%
same,Population Mitotic Cells (%),[1]; [5],38% and 46%
same,Population Normal (%),[1]; [5],100% and 99%
same,Population Pyknosed Nuclei (%),[1]; [5],36% and 25%
same,Population Tubulin-Different-Phenotype (%),[1]; [5],58% and 63%
same,Total Cell Count,[1]; [5],107 and 167
same,Population Apoptotic (%),[1]; [6],51% and 77%
same,Population Fragmented Nuclei (%),[1]; [6],7% and 16%
same,Population Healthy Nuclei (%),[1]; [6],71% and 63%
same,Population Hoechst High Intensity Objects (%),[1]; [6],0% and 1%
same,Population Membrane Permeable-Phenotype (%),[1]; [6],5% and 7%
same,Population Mitochondria Different-Phenotype (%),[1]; [6],7% and 1%
same,Population Mitotic Cells (%),[1]; [6],48% and 22%
same,Population Normal (%),[1]; [6],100% and 98%
same,Population Pyknosed Nuclei (%),[1]; [6],21% and 19%
same,Population Tubulin-Different-Phenotype (%),[1]; [6],25% and 17%
same,Total Cell Count,[1]; [6],180 and 184
same,Population Apoptotic (%),[1]; [7],71% and 72%
same,Population Fragmented Nuclei (%),[1]; [7],17% and 21%
same,Population Healthy Nuclei (%),[1]; [7],50% and 53%
same,Population Hoechst High Intensity Objects (%),[1]; [7],0%
same,Population Membrane Permeable-Phenotype (%),[1]; [7],14% and 13%
same,Population Mitochondria Different-Phenotype (%),[1]; [7],28% and 21%
same,Population Mitotic Cells (%),[1]; [7],28% and 27%
same,Population Normal (%),[1]; [7],100% and 99%
same,Population Pyknosed Nuclei (%),[1]; [7],31% and 24%
same,Population Tubulin-Different-Phenotype (%),[1]; [7],56% and 58%
same,Total Cell Count,[1]; [7],112 and 153
same,Population Apoptotic (%),[1]; [8],62% and 71%
same,Population Fragmented Nuclei (%),[1]; [8],8% and 9%
same,Population Healthy Nuclei (%),[1]; [8],58% and 63%
same,Population Hoechst High Intensity Objects (%),[1]; [8],0%
same,Population Membrane Permeable-Phenotype (%),[1]; [8],16% and 8%
same,Population Mitochondria Different-Phenotype (%),[1]; [8],7% and 0%
same,Population Mitotic Cells (%),[1]; [8],37% and 28%
same,Population Normal (%),[1]; [8],100%
same,Population Pyknosed Nuclei (%),[1]; [8],32% and 27%
same,Population Tubulin-Different-Phenotype (%),[1]; [8],34% and 15%
same,Total Cell Count,[1]; [8],178 and 166
same,Population Apoptotic (%),[1]; [9],83% and 78%
same,Population Fragmented Nuclei (%),[1]; [9],18% and 26%
same,Population Healthy Nuclei (%),[1]; [9],45% and 50%
same,Population Hoechst High Intensity Objects (%),[1]; [9],0%
same,Population Membrane Permeable-Phenotype (%),[1]; [9],9% and 13%
same,Population Mitotic Cells (%),[1]; [9],16% and 21%
same,Population Normal (%),[1]; [9],100% and 99%
same,Population Pyknosed Nuclei (%),[1]; [9],36% and 23%
same,Population Tubulin-Different-Phenotype (%),[1]; [9],44% and 63%
same,Total Cell Count,[1]; [9],115 and 158
same,Population Apoptotic (%),[2]; [4],40% and 96%
same,Population Fragmented Nuclei (%),[2]; [4],10% and 3%
same,Population Healthy Nuclei (%),[2]; [4],82% and 88%
same,Population Hoechst High Intensity Objects (%),[2]; [4],0%
same,Population Membrane Permeable-Phenotype (%),[2]; [4],1%
same,Population Mitochondria Different-Phenotype (%),[2]; [4],0% and 3%
same,Population Normal (%),[2]; [4],100%
same,Population Pyknosed Nuclei (%),[2]; [4],6% and 7%
same,Population Tubulin-Different-Phenotype (%),[2]; [4],58% and 74%
same,Population Apoptotic (%),[2]; [5],50% and 80%
same,Population Healthy Nuclei (%),[2]; [5],47% and 59%
same,Population Hoechst High Intensity Objects (%),[2]; [5],1% and 0%
same,Population Membrane Permeable-Phenotype (%),[2]; [5],14% and 17%
same,Population Mitochondria Different-Phenotype (%),[2]; [5],17% and 31%
same,Population Mitotic Cells (%),[2]; [5],50% and 19%
same,Population Normal (%),[2]; [5],98% and 100%
same,Population Pyknosed Nuclei (%),[2]; [5],23% and 32%
same,Population Tubulin-Different-Phenotype (%),[2]; [5],82% and 77%
same,Total Cell Count,[2]; [5],60 and 161
same,Population Apoptotic (%),[2]; [6],66% and 72%
same,Population Fragmented Nuclei (%),[2]; [6],6% and 3%
same,Population Healthy Nuclei (%),[2]; [6],87%
same,Population Hoechst High Intensity Objects (%),[2]; [6],0%
same,Population Membrane Permeable-Phenotype (%),[2]; [6],1%
same,Population Mitochondria Different-Phenotype (%),[2]; [6],1%
same,Population Mitotic Cells (%),[2]; [6],33% and 27%
same,Population Normal (%),[2]; [6],100% and 99%
same,Population Pyknosed Nuclei (%),[2]; [6],6% and 9%
same,Population Tubulin-Different-Phenotype (%),[2]; [6],56% and 71%
same,Population Apoptotic (%),[2]; [7],65% and 93%
same,Population Fragmented Nuclei (%),[2]; [7],17% and 11%
same,Population Healthy Nuclei (%),[2]; [7],31% and 25%
same,Population Hoechst High Intensity Objects (%),[2]; [7],1% and 0%
same,Population Membrane Permeable-Phenotype (%),[2]; [7],12% and 14%
same,Population Normal (%),[2]; [7],98% and 99%
same,Population Pyknosed Nuclei (%),[2]; [7],50% and 63%
same,Population Tubulin-Different-Phenotype (%),[2]; [7],81% and 57%
same,Total Cell Count,[2]; [7],52 and 141
same,Population Fragmented Nuclei (%),[2]; [8],4%
same,Population Healthy Nuclei (%),[2]; [8],85% and 86%
same,Population Hoechst High Intensity Objects (%),[2]; [8],0%
same,Population Membrane Permeable-Phenotype (%),[2]; [8],2% and 1%
same,Population Mitochondria Different-Phenotype (%),[2]; [8],0% and 1%
same,Population Normal (%),[2]; [8],99% and 100%
same,Population Pyknosed Nuclei (%),[2]; [8],9%
same,Population Tubulin-Different-Phenotype (%),[2]; [8],57% and 77%
same,Population Apoptotic (%),[2]; [9],96% and 86%
same,Population Fragmented Nuclei (%),[2]; [9],9% and 19%
same,Population Healthy Nuclei (%),[2]; [9],11% and 19%
same,Population Hoechst High Intensity Objects (%),[2]; [9],2%
same,Population Membrane Permeable-Phenotype (%),[2]; [9],56% and 22%
same,Population Mitochondria Different-Phenotype (%),[2]; [9],62% and 22%
same,Population Mitotic Cells (%),[2]; [9],3% and 13%
same,Population Normal (%),[2]; [9],97%
same,Population Pyknosed Nuclei (%),[2]; [9],78% and 61%
same,Population Tubulin-Different-Phenotype (%),[2]; [9],75% and 100%
same,Total Cell Count,[2]; [9],141 and 48
same,Population Apoptotic (%),[3]; [4],65% and 77%
same,Population Fragmented Nuclei (%),[3]; [4],5% and 4%
same,Population Healthy Nuclei (%),[3]; [4],75%
same,Population Hoechst High Intensity Objects (%),[3]; [4],15%
same,Population Membrane Permeable-Phenotype (%),[3]; [4],4% and 1%
same,Population Mitochondria Different-Phenotype (%),[3]; [4],42% and 53%
same,Population Mitotic Cells (%),[3]; [4],34% and 22%
same,Population Normal (%),[3]; [4],84%
same,Population Pyknosed Nuclei (%),[3]; [4],18% and 20%
same,Population Tubulin-Different-Phenotype (%),[3]; [4],74% and 82%
same,Total Cell Count,[3]; [4],329 and 381
same,Population Apoptotic (%),[3]; [5],78% and 82%
same,Population Fragmented Nuclei (%),[3]; [5],6% and 3%
same,Population Healthy Nuclei (%),[3]; [5],75% and 73%
same,Population Hoechst High Intensity Objects (%),[3]; [5],27% and 26%
same,Population Membrane Permeable-Phenotype (%),[3]; [5],7%
same,Population Mitochondria Different-Phenotype (%),[3]; [5],65% and 75%
same,Population Mitotic Cells (%),[3]; [5],21% and 17%
same,Population Normal (%),[3]; [5],72% and 73%
same,Population Pyknosed Nuclei (%),[3]; [5],18% and 22%
same,Population Tubulin-Different-Phenotype (%),[3]; [5],70% and 63%
same,Total Cell Count,[3]; [5],285 and 270
same,Population Apoptotic (%),[3]; [6],76% and 75%
same,Population Fragmented Nuclei (%),[3]; [6],5%
same,Population Healthy Nuclei (%),[3]; [6],80% and 74%
same,Population Hoechst High Intensity Objects (%),[3]; [6],17% and 20%
same,Population Membrane Permeable-Phenotype (%),[3]; [6],2% and 1%
same,Population Mitochondria Different-Phenotype (%),[3]; [6],49% and 52%
same,Population Mitotic Cells (%),[3]; [6],23% and 25%
same,Population Normal (%),[3]; [6],82% and 80%
same,Population Pyknosed Nuclei (%),[3]; [6],14% and 20%
same,Population Tubulin-Different-Phenotype (%),[3]; [6],69% and 74%
same,Total Cell Count,[3]; [6],332 and 395
same,Population Apoptotic (%),[3]; [7],77% and 75%
same,Population Fragmented Nuclei (%),[3]; [7],9% and 3%
same,Population Healthy Nuclei (%),[3]; [7],65% and 68%
same,Population Hoechst High Intensity Objects (%),[3]; [7],30% and 33%
same,Population Membrane Permeable-Phenotype (%),[3]; [7],7% and 5%
same,Population Mitochondria Different-Phenotype (%),[3]; [7],77% and 80%
same,Population Mitotic Cells (%),[3]; [7],22% and 25%
same,Population Normal (%),[3]; [7],69% and 66%
same,Population Pyknosed Nuclei (%),[3]; [7],25% and 28%
same,Population Tubulin-Different-Phenotype (%),[3]; [7],85%
same,Total Cell Count,[3]; [7],268 and 254
same,Population Apoptotic (%),[3]; [8],76% and 85%
same,Population Fragmented Nuclei (%),[3]; [8],6%
same,Population Healthy Nuclei (%),[3]; [8],82% and 78%
same,Population Hoechst High Intensity Objects (%),[3]; [8],11% and 17%
same,Population Membrane Permeable-Phenotype (%),[3]; [8],3% and 0%
same,Population Mitochondria Different-Phenotype (%),[3]; [8],52% and 59%
same,Population Mitotic Cells (%),[3]; [8],23% and 14%
same,Population Normal (%),[3]; [8],88% and 82%
same,Population Pyknosed Nuclei (%),[3]; [8],11% and 15%
same,Population Tubulin-Different-Phenotype (%),[3]; [8],64% and 63%
same,Total Cell Count,[3]; [8],294 and 328
same,Population Apoptotic (%),[3]; [9],84% and 89%
same,Population Fragmented Nuclei (%),[3]; [9],8% and 5%
same,Population Healthy Nuclei (%),[3]; [9],71% and 70%
same,Population Hoechst High Intensity Objects (%),[3]; [9],28% and 20%
same,Population Membrane Permeable-Phenotype (%),[3]; [9],3% and 2%
same,Population Mitochondria Different-Phenotype (%),[3]; [9],77% and 84%
same,Population Mitotic Cells (%),[3]; [9],15% and 10%
same,Population Normal (%),[3]; [9],71% and 79%
same,Population Pyknosed Nuclei (%),[3]; [9],20% and 24%
same,Population Tubulin-Different-Phenotype (%),[3]; [9],83% and 87%
same,Total Cell Count,[3]; [9],309 and 250
